Reference: ChEMBL document CHEMBL2010755, “Synthesis of new sulfonamides as lipoxygenase inhibitors” (Bioorg Med Chem, 2012)

Assays:
[1] = Inhibition of lipoxygenase using linoleic acid as substrate at 0.5 mM after 10 mins preincubation
Method in brief: (§1)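 Purified lipoxygenase (600 units per well) in 100 mM sodium phosphate buffer pH 8.0, with test compound. Pre-read at 234 nm, preincubated 10 min at 25 °C, then started with linoleic acid. Absorbance change at 234 nm read after 6 min. Percent inhibition tested at 0.5 mM. IC50 obtained from dilutions of compounds exceeding 50% inhibition. Triplicates, mean ± SEM.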

[2] = Inhibition of lipoxygenase using linoleic acid as substrate after 10 mins preincubation; method in brief: as §1

SMILES	inhibition [1] [%]	IC50 [2] [µM]
CCCCCN(c1ccc(C(=O)O)cc1)S(=O)(=O)c1ccc(C)cc1	98.6	68.6
CCOC(=O)c1ccc(N(CC)S(=O)(=O)c2ccc(C)cc2)cc1	97.6	231
CCCCN(c1ccc(C(=O)O)cc1)S(=O)(=O)c1ccc(C)cc1	99.4	61.4
CCCN(c1ccc(C(=O)O)cc1)S(=O)(=O)c1ccc(C)cc1	40	> 500
O=c1cc(-c2ccccc2)oc2cc(O)c(O)c(O)c12 [BAICALEIN]		22.4
Cc1ccc(S(=O)(=O)N(Cc2ccccc2)c2ccc(C(=O)O)cc2)cc1	85.1	59.1
Cc1ccc(S(=O)(=O)N(C(=O)c2ccccc2)c2ccc(C(=O)O)cc2)cc1	99	91.7
Cc1ccc(S(=O)(=O)N(CCCl)c2ccc(C(=O)O)cc2)cc1	21.9	> 600
C=CCN(c1ccc(C(=O)O)cc1)S(=O)(=O)c1ccc(C)cc1	96.2	219
Cc1ccc(S(=O)(=O)N(C/C=C/c2ccccc2)c2ccc(C(=O)OC/C=C/c3ccccc3)cc2)cc1	26.9	> 600
O=c1c(O)c(-c2ccc(O)c(O)c2)oc2cc(O)cc(O)c12 [QUERCETIN]		37.1
COC(=O)c1ccc(N(C)S(=O)(=O)c2ccc(C)cc2)cc1	88.5	189
Cc1ccc(S(=O)(=O)N(C(=O)c2ccc(Cl)cc2)c2ccc(C(=O)O)cc2)cc1	98.1	176
Cc1ccc(S(=O)(=O)Nc2ccc(C(=O)OCC#N)cc2)cc1	97	232
Cc1ccc(S(=O)(=O)Nc2ccc(C(=O)O)cc2)cc1	99.4	139
CC(C)=CCN(c1ccc(C(=O)O)cc1)S(=O)(=O)c1ccc(C)cc1	98.7	15.8
